Test results reported in publication PMC6861656 (Angewandte Chemie (International ed. in English), 2019).

Assays:
[1] = molecular target: T1, GLUT1 (Homo sapiens, UniProt P11166); experiment: rapafucin 3D microarray screen with GLUT1-containing cell lysate; type: binding; settings: hit when SBR greater than 3; GLUT1-containing HEK293T lysate
T1 sequence (P11166 1-492): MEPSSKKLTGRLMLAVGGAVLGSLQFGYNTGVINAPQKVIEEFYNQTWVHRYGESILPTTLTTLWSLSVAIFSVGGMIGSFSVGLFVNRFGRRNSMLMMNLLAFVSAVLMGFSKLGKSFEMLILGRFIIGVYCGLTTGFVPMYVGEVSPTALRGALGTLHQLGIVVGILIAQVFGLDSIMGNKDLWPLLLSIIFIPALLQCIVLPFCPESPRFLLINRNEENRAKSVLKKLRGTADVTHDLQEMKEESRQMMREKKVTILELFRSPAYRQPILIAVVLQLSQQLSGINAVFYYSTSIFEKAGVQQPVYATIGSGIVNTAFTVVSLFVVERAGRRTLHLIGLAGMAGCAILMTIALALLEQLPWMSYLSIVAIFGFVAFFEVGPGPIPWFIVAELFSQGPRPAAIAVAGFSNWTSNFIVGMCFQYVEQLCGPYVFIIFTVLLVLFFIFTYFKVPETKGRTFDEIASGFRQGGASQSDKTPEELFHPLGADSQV
Method in brief: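 HEK293T cells stably overexpressing GLUT1 gave a detergent-solubilised lysate. This was incubated on rapafucin arrays printed on a diazirine 3D copolymer surface (PEGMA:DMAEMA 8:2; ATRP initiator:propionyl bromide 1:100). Unbound protein was washed off, and bound GLUT1 was detected with anti-GLUT1 antibody plus Cy5 secondary on a microarray scanner. BAY-876 served as positive control.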

[2] = molecular target: T2, DLD-1 GLUT1 knock out (for GLUT3) (Homo sapiens, UniProt P11169); experiment: [3H]-2DG uptake in DLD-1 GLUT1 knock out cells; type: cell-based; settings: DLD-1 GLUT1 knock out vs wild type
T2 sequence (P11169 1-496): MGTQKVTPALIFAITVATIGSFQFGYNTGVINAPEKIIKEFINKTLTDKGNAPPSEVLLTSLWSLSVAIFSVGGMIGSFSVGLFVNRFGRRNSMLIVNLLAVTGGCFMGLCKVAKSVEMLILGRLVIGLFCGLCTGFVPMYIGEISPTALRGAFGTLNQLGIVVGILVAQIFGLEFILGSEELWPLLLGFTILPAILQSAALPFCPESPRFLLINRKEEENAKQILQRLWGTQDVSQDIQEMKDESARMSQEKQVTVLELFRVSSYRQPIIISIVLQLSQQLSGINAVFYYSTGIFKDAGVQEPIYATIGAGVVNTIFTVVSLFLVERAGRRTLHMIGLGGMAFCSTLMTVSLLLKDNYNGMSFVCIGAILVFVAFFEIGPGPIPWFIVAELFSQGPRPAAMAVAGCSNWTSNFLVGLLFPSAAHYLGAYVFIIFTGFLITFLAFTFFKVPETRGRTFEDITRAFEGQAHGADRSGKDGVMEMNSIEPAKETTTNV
Method in brief: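 Isogenic DLD-1 lines were run in parallel: wild type (GLUT1) and GLUT1 knockout (GLUT3). Each was treated with test compound, BAY-876 (GLUT1-specific reference) or cytochalasin B (non-specific GLUT inhibitor), then [3H]-2DG uptake was assessed.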

[3] = system: MCF-7 cells; experiment: FKBP ligand competition in [3H]-2DG uptake assay in MCF-7 cells; type: cell-based, human; settings: 20 μM with 100nM of RgA
Method in brief: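 MCF-7 cells were exposed to test compound at 100 nM together with 20 μM FK506, 20 μM rapamycin, or their combinations, with each agent also given alone. [3H]-2DG uptake was then measured to test whether excess FKBP-binding ligands antagonise inhibition of glucose uptake.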

SMILES	signal-to-background ratio (SBR), positive hit on 3D rapafucin microarray [1]	inhibitory activity on [3H]-2DG uptake in GLUT1 knock out cells [2]	effect on the inhibitory activity of RgA in the [3H]-2DG uptake assay [3]
Cc1c(NC(=O)c2cc(C(N)=O)nc3cc(F)ccc23)c(C(F)(F)F)nn1Cc1ccc(C#N)cc1 [BAY-876]	identified	lost its inhibitory activity	–
C=CC[C@@H]1/C=C(\C)C[C@H](C)C[C@H](OC)[C@H]2O[C@@](O)(C(=O)C(=O)N3CCCC[C@H]3C(=O)O[C@H](/C(C)=C/[C@@H]3CC[C@@H](O)[C@H](OC)C3)[C@H](C)[C@@H](O)CC1=O)[C@H](C)C[C@@H]2OC [FK506]	–	–	negligible effect
C=C1[C@@H](C)[C@H]2[C@H](Cc3ccccc3)NC(=O)[C@]23OC(=O)/C=C/[C@H](O)CCC[C@@H](C)C/C=C/[C@H]3[C@@H]1O [cytochalasin B]	–	maintained its inhibitory activity	–
CO[C@H]1C[C@@H]2CC[C@@H](C)[C@@](O)(O2)C(=O)C(=O)N2CCCC[C@H]2C(=O)O[C@H]([C@H](C)C[C@@H]2CC[C@@H](O)[C@H](OC)C2)CC(=O)[C@H](C)/C=C(\C)[C@@H](O)[C@@H](OC)C(=O)[C@H](C)C[C@H](C)/C=C/C=C/C=C/1C [rapamycin]	–	–	negligible effect
